Assay [1] deals with T1, Sucrase-isomaltase, intestinal (Rattus norvegicus, UniProt P23739). Description: Inhibition of rat intestinal isomaltase. Put shortly:
(§1)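 Crude enzyme from rat intestinal acetone powder in 0.1 M K3PO4 buffer (5 mM EDTA, pH 7). Substrates: maltose 25 mM (maltase), sucrose 100 mM (sucrase), isomaltose 25 mM (isomaltase). Sample added in DMSO. Incubated 30 min, then stopped with 2 M Tris-HCl. Released glucose measured by glucose oxidase. IC50 read graphically from percent inhibition versus log concentration.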

For assay [2], the target named is T1, Sucrase-isomaltase, intestinal. Description: Inhibition of rat intestinal sucrase. The method, boiled down: as §1
The target in assay [3] is T2, Pancreatic alpha-amylase (Sus scrofa) (UniProt P00690).
T2 sequence (whole entry): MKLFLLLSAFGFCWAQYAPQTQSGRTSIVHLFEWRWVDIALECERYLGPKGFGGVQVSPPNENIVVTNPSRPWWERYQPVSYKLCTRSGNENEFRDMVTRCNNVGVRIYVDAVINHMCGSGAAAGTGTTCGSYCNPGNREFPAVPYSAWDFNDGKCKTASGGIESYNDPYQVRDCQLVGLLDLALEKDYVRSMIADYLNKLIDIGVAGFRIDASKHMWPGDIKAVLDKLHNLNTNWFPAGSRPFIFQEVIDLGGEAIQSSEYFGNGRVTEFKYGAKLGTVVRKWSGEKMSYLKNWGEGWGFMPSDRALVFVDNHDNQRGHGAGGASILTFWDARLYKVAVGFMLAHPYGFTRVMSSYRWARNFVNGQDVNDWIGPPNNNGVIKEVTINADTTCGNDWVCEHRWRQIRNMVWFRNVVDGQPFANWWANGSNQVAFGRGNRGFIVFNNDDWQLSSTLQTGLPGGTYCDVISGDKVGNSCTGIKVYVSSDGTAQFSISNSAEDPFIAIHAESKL
The assay is described as follows: Inhibition of pig pancreas alpha amylase.

Structures are written as SMILES. Active and inactive are the calls of the source. The rule behind the calls is not given here.

T1 sequence (P23739 1-1013 limits assumed): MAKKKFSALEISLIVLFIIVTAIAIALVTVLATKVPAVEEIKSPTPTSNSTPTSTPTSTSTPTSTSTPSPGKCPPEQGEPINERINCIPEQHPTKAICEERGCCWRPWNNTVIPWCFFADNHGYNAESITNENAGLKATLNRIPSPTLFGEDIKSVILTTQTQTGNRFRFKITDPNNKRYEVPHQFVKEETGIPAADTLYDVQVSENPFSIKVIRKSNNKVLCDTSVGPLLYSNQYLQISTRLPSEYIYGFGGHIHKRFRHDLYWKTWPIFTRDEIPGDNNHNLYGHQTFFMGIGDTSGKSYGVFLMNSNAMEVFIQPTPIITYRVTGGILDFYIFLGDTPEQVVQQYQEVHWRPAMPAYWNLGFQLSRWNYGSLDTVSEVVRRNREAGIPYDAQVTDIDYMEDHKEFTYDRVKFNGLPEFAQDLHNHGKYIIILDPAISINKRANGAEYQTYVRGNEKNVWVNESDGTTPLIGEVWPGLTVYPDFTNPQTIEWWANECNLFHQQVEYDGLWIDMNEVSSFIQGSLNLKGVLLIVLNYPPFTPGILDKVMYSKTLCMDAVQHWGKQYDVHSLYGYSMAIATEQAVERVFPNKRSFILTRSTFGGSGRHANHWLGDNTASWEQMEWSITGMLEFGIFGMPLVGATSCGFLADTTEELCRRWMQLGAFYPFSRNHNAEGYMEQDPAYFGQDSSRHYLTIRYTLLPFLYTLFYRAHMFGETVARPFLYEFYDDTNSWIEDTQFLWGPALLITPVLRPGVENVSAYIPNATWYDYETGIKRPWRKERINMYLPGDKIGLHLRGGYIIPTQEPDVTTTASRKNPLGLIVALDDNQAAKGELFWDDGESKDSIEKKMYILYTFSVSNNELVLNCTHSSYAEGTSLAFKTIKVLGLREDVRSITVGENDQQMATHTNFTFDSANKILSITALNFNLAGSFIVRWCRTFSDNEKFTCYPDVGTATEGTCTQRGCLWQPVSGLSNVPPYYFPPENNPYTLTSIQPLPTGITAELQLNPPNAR
T1 sequence (P23739 1014-1841 limits assumed): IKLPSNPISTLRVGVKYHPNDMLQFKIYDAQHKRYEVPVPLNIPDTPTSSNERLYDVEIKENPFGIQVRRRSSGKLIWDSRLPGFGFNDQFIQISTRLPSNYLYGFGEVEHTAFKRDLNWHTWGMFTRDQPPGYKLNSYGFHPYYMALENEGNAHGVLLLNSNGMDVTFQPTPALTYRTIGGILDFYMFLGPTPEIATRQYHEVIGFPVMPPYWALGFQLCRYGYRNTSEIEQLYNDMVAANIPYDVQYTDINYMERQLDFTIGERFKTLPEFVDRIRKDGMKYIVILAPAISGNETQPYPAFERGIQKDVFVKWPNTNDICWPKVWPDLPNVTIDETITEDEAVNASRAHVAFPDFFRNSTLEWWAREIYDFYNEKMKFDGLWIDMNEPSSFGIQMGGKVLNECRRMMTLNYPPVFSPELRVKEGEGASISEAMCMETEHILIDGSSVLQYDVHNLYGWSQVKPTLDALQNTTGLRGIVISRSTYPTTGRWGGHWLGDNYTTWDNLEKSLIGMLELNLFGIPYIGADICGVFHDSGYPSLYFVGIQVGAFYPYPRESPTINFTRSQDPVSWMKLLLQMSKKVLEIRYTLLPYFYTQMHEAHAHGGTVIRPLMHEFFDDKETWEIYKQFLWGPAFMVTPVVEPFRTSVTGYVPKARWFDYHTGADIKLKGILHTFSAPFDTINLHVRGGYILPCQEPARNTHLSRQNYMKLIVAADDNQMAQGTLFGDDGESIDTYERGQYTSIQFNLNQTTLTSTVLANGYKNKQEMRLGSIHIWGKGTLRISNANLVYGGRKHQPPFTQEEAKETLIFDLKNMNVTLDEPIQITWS

For the compound `[O-][S+]1CC(O)C(O)C(O)CC(O)CC(O)C(O)C(O)C(O)C1` (stereo not drawn), in assay [1], the midpoint of inhibition, the IC50, lay at 99 nM and the Ki (in general, a dissociation constant, usually derived from enzyme kinetics or from competition with a known ligand) amounted to 420 nM. Further, in assay [2], the IC50 (commonly the midpoint of a concentration-inhibition curve) is 186 nM and the affinity, expressed as Ki, was 52 nM. The result in assay [3] was inactive.

In assay [1], `O=S(=O)([O-])O[C@@H]([C@H](O)[C@H](O)[C@@H](O)CO)[C@H](O)C[S+]1C[C@@H](O)[C@H](O)[C@H]1CO` (stereo partly drawn) [KOTALANOL] returned an IC50 of 4480 nM and a Ki of 4200 nM. Further, in assay [2], the IC50 is 1370 nM and the Ki stood at 420 nM.

With `O=S(=O)([O-])O[C@@H](CO)[C@H](O)C[S@+]1C[C@@H](O)[C@H](O)[C@H]1CO` [SALACINOL], in assay [1], the IC50 was 1770 nM and the Ki turned out to be 1100 nM. In assay [2], this compound came in with an IC50 of 2510 nM and a Ki of 200 nM.

For the origin of these results see ChEMBL document CHEMBL1157509, “Alpha-glucosidase inhibitor from Kothala-himbutu (Salacia reticulata WIGHT)” (J Nat Prod, 2008).
